Results on 17 compounds are retold here after ChEMBL document CHEMBL4043264, “Design, synthesis, X-ray studies, and biological evaluation of novel macrocyclic HIV-1 protease inhibitors involving the P1'-P2' ligands” (Bioorg Med Chem Lett, 2017).

The term Ki denotes a measure of affinity in units of concentration, obtained from inhibition or displacement. Usually IC50 stands for the concentration needed to halve the response being measured.

Some results are limits rather than exact numbers.

A short description of test [1]: Inhibition of HIV-1 protease using fluorogenic substrate by fluorescence assay. On the set-up: species or system Human immunodeficiency virus 1.
In test [2] the test system is Human immunodeficiency virus 1. The test is described as follows: Anti-viral activity against HIV-1 LAI infected in human MT2 cells assessed as reduction in p24 Gag protein production. The test is classed as functional, cell-based. Conditions: Human immunodeficiency virus 1, M:B_Lai.
Test [3] has as its system Human immunodeficiency virus 1. The test is described as follows: Antiviral activity against HIV-1 harboring protease I50V mutant. It counts as functional.
Test [4] in a line: Inhibition of wild-type HIV-1 protease. More on the design: species or system Human immunodeficiency virus 1.
Test [5] relates to Human immunodeficiency virus 1. The test is described as follows: Antiviral activity against darunavir-resistant HIV1 harboring protease L10I/[…]K20R/L24I/V32I/M36I/M46L/L63P/V82A/L89M mutant infected in human MT4 cells assessed as reduction in p24 Gag protein production. The test is classed as functional, cell-based. Conditions: Human immunodeficiency virus 1, MT4. In outline: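 MT-4 cells (1×10^4) infected with 50 TCID₅₀ of wild-type HIV-1 NL4-3 or the DRV-resistant variant HIV-1 DRV^R P20 (protease L10I/I15V/K20R/L24I/V32I/M36I/M46L/L63P/V82A/L89M). Cells then cultured with various concentrations of each protease inhibitor. IC50 determined from p24 assay. Each assay run in triplicate. Values are means of three independent experiments, with fold-change relative to wild type.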

Test [6] can be described thus: Ratio of IC50 for darunavir-resistant HIV1 harboring protease L10I/I15V/K20R/L24I/V32I/M36I/M46L/L63P/V82A/L89M mutant infected in human MT4 cells to IC50 for wild type HIV1 NL4-3 infected in human MT4 cells. It counts as functional.
Test [7] deals with Human immunodeficiency virus 1. The test is described as follows: Antiviral activity against wild type HIV-1 NL4-3 infected in human MT4 cells assessed as reduction in p24 Gag protein production. It counts as functional, cell-based. Conditions: Human immunodeficiency virus 1, NL4-3, MT4.

Turning to `COc1ccc2c(c1)COCCCCCCCCN(C[C@@H](O)[C@H](Cc1ccccc1)NC(=O)O[C@H]1CO[C@H]3OCC[C@H]31)S2(=O)=O`, the Ki in test [1] was found to be 0.062 nM. The IC50 in test [2] was 31 nM.

With `COc1ccc(S(=O)(=O)N(CC(C)C)C[C@@H](O)[C@H](Cc2ccccc2)NC(=O)O[C@H]2CO[C@H]3OCC[C@H]32)cc1`, the midpoint of inhibition in test [3], the IC50, lay at 1.2 nM. Besides, the affinity in test [4] corresponds to a Ki of 0.014 nM.

For the compound `COc1ccc2c(c1)OCC/C=C/CN1C(=O)CC[C@@H]1CN(C[C@@H](O)[C@H](Cc1ccccc1)NC(=O)O[C@H]1CO[C@H]3OCC[C@H]31)S2(=O)=O`, in test [1], the Ki came out at 0.47 nM. The concentration for half-maximal inhibition (IC50) in test [2] came to 176 nM.

With `COc1ccc2c(c1)COC/C=C\CCCCN(C[C@@H](O)[C@H](Cc1ccccc1)NC(=O)O[C@H]1CO[C@H]3OCC[C@H]31)S2(=O)=O`, the inhibition constant Ki in test [1] was found to be 0.029 nM. In addition, the IC50 in test [2] came out at 54 nM.

`COc1ccc2c(c1)OCCCCCCN(S(C)(=O)=O)CCN(C[C@@H](O)[C@H](Cc1ccccc1)NC(=O)O[C@H]1CO[C@H]3OCC[C@H]31)S2(=O)=O`: in test [1], the inhibitory constant (Ki) is 13.3 nM.

`COc1ccc2c(c1)OCCCCCCOCCN(C[C@@H](O)[C@H](Cc1ccccc1)NC(=O)O[C@H]1CO[C@H]3OCC[C@H]31)S2(=O)=O` had a Ki in test [1] of 9.85 nM. In test [2], the half-inhibitory concentration (IC50) is above 1000 nM.

On to `COc1ccc2c(c1)OCCCCCN1C(=O)CC[C@H]1CN(C[C@@H](O)[C@H](Cc1ccccc1)NC(=O)O[C@H]1CO[C@H]3OCC[C@H]31)S2(=O)=O`, for which the inhibition constant (Ki) in test [1] was 27 nM. In addition, in test [2], the concentration for half-maximal inhibition (IC50) is above 1000 nM.

Consider `Nc1ccc2c(c1)COCCCCCCCN(C[C@@H](O)[C@H](Cc1ccccc1)NC(=O)O[C@H]1CO[C@H]3OCC[C@H]31)S2(=O)=O`, for which the values for the IC50 in test [5], in test [7] and in test [2] were 20 nM, 1.5 nM and 2 nM, respectively. For the same compound, the “Ratio IC50” value in test [6] is on record as 13. This compound registered an inhibition constant Ki in test [1] of 0.014 nM.

Consider `COc1ccc2c(c1)COC/C=C\CCCCCN(C[C@@H](O)[C@H](Cc1ccccc1)NC(=O)O[C@H]1CO[C@H]3OCC[C@H]31)S2(=O)=O`, for which, in test [1], the affinity corresponds to a Ki of 0.64 nM.

In turn, `CC(C)CN(C[C@@H](O)[C@H](Cc1ccccc1)NC(=O)O[C@H]1CO[C@H]2OCC[C@H]21)S(=O)(=O)c1ccc(N)cc1` returned a half-maximal inhibitory concentration (IC50) in test [3] of 1.6 nM.

Compound `COc1ccc2c(c1)COC/C=C/CCCCN(C[C@@H](O)[C@H](Cc1ccccc1)NC(=O)O[C@H]1CO[C@H]3OCC[C@H]31)S2(=O)=O` gave a Ki in test [1] of 0.015 nM. Further, the IC50 in test [2] worked out at 46 nM.

`COc1ccc2c(c1)OCCCCCN1C(=O)CC[C@@H]1CN(C[C@@H](O)[C@H](Cc1ccccc1)NC(=O)O[C@H]1CO[C@H]3OCC[C@H]31)S2(=O)=O` had an inhibition constant (Ki) in test [1] of 0.46 nM. Moreover, in test [2], the IC50 was 122 nM.

Regarding `COc1ccc2c(c1)COCCCCCCCN(C[C@@H](O)[C@H](Cc1ccccc1)NC(=O)O[C@H]1CO[C@H]3OCC[C@H]31)S2(=O)=O`, the values for the IC50 in test [5], in test [7] and in test [2] were 240 nM, 3.6 nM and 5.3 nM, respectively. Moreover, the “Ratio IC50” value in test [6] is recorded as 67. This compound yielded an inhibition constant Ki in test [1] of 0.062 nM.

`COc1ccc2c(c1)OCCCCCOCCN(C[C@@H](O)[C@H](Cc1ccccc1)NC(=O)O[C@H]1CO[C@H]3OCC[C@H]31)S2(=O)=O`: the inhibition constant (Ki) in test [1] was 4.21 nM.

Regarding `COc1ccc2c(c1)OCC/C=C\CN1C(=O)CC[C@@H]1CN(C[C@@H](O)[C@H](Cc1ccccc1)NC(=O)O[C@H]1CO[C@H]3OCC[C@H]31)S2(=O)=O`, in test [1], the inhibition constant (Ki) was 13.2 nM. For the same compound, the 50% inhibitory concentration (IC50) in test [2] is 22 nM.

`COc1ccc2c(c1)OCCCCCN(S(C)(=O)=O)CCN(C[C@@H](O)[C@H](Cc1ccccc1)NC(=O)O[C@H]1CO[C@H]3OCC[C@H]31)S2(=O)=O` displayed an inhibition constant Ki in test [1] of 33.3 nM.

Turning to `COc1ccc2c(c1)COC/C=C/CCCCCN(C[C@@H](O)[C@H](Cc1ccccc1)NC(=O)O[C@H]1CO[C@H]3OCC[C@H]31)S2(=O)=O`, the inhibition constant (Ki) in test [1] is 0.55 nM.
